Assays:
Type in all cases: functional
[1] = system: Bacillus subtilis; assay: Antibacterial activity against Bacillus subtilis MTCC 121 at 10 ug per disk after 24 hrs by disc diffusion method; conditions: for zone of inhibition at 10 µg/disc: MTCC 121, 24 h, read-out: DIZ
Method in brief: (§1)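 Standard 0.5 McFarland inoculum spread evenly over nutrient agar plates with a sterile L-shaped glass spreader. Plates incubated 24 h at 37 °C. Gentamicin as reference standard. Read-out: zone of inhibition in mm, measured in triplicate and compared with control and standard.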

[2] = system: Aspergillus flavus; assay: Antifungal activity against Aspergillus flavus MTCC 8188 at 10 ug per disk after 2 to 3 days by disc diffusion method; conditions: for zone of inhibition at 10 µg/disc: read-out: DIZ
Method in brief: (§2)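 Fungal inoculum: a loopful of each strain suspended in saline, spread evenly on yeast extract potato dextrose agar with a sterile glass spreader. Sterile 5 mm discs loaded with test compound in DMSO placed on the agar. Plates incubated 2–3 days at room temperature. Nystatin as reference standard. Zones of inhibition measured and compared with control and standard.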

[3] = system: Candida albicans; assay: Antifungal activity against Candida albicans MTCC 7253 at 10 ug per disk after 2 to 3 days by disc diffusion method; conditions: read-out: DIZ; method in brief: as §2
[4] = system: Escherichia coli; assay: Antibacterial activity against Escherichia coli MTCC 1573 at 10 ug per disk after 24 hrs by disc diffusion method; conditions: MTCC 1573, 24 h, read-out: DIZ; method in brief: as §1
[5] = system: Pseudomonas aeruginosa; assay: Antibacterial activity against Pseudomonas aeruginosa MTCC 2453 at 10 ug per disk after 24 hrs by disc diffusion method; conditions: MTCC 2453, 24 h, read-out: DIZ; method in brief: as §1
[6] = system: Klebsiella pneumoniae; assay: Antibacterial activity against Klebsiella pneumoniae MTCC 618 at 10 ug per disk after 24 hrs by disc diffusion method; conditions: for zone of inhibition at 10 µg/disc: MTCC 618, 24 h, read-out: DIZ; method in brief: as §1
[7] = system: Staphylococcus aureus; assay: Antibacterial activity against Staphylococcus aureus MTCC 1430 at 10 ug per disk after 24 hrs by disc diffusion method; conditions: MTCC 1430, 24 h, read-out: DIZ; method in brief: as §1

Compound: CCCCc1nc(Cl)c(-c2cc(-c3cn(S(=O)(=O)c4ccc(C)cc4)c4ccccc34)nc3c2C(=O)c2ccccc2-3)n1Cc1ccccc1
- zone of inhibition at 10 µg/disc [1]: 7 mm
- zone of inhibition at 10 µg/disc [2]: 11 mm
- zone of inhibition at 10 µg/disc [3]: 13 mm
- zone of inhibition at 10 µg/disc [4]: 8 mm
- zone of inhibition at 10 µg/disc [5]: 7 mm
- zone of inhibition at 10 µg/disc [6]: 12 mm
- zone of inhibition at 10 µg/disc [7]: 10 mm

Compound: CCCCc1nc(Cl)c(-c2cc(-c3cccs3)nc3c2C(=O)c2ccccc2-3)n1Cc1ccccc1
- zone of inhibition at 10 µg/disc [1]: 10 mm
- zone of inhibition at 10 µg/disc [2]: 5 mm
- zone of inhibition at 10 µg/disc [3]: 10 mm
- zone of inhibition at 10 µg/disc [4]: 9 mm
- zone of inhibition at 10 µg/disc [5]: 11 mm
- zone of inhibition at 10 µg/disc [6]: 10 mm
- zone of inhibition at 10 µg/disc [7]: 10 mm

Compound: CCCCc1nc(Cl)c(-c2cc(-c3ccco3)nc3c2C(=O)c2ccccc2-3)n1Cc1ccccc1
- zone of inhibition at 10 µg/disc [1]: 8 mm
- zone of inhibition at 10 µg/disc [2]: 10 mm
- zone of inhibition at 10 µg/disc [3]: 13 mm
- zone of inhibition at 10 µg/disc [4]: 8 mm
- zone of inhibition at 10 µg/disc [5]: 14 mm
- zone of inhibition at 10 µg/disc [6]: 15 mm
- zone of inhibition at 10 µg/disc [7]: 15 mm

Compound: CCCCc1nc(Cl)c(-c2cc(-c3ccc4ccccc4c3)nc3c2C(=O)c2ccccc2-3)n1Cc1ccccc1
- zone of inhibition at 10 µg/disc [1]: 9 mm
- zone of inhibition at 10 µg/disc [2]: 6 mm
- zone of inhibition at 10 µg/disc [3]: 10 mm
- zone of inhibition at 10 µg/disc [4]: 8 mm
- zone of inhibition at 10 µg/disc [5]: 13 mm
- zone of inhibition at 10 µg/disc [6]: 12 mm
- zone of inhibition at 10 µg/disc [7]: 12 mm

Compound: NYSTATIN
- inhibition zone (IZ) [2]: 9 mm

Compound: CCCCc1nc(Cl)c(-c2cc(-c3ccc4sc5ccccc5c4c3)nc3c2C(=O)c2ccccc2-3)n1Cc1ccccc1
- zone of inhibition at 10 µg/disc [1]: 9 mm
- zone of inhibition at 10 µg/disc [2]: 10 mm
- zone of inhibition at 10 µg/disc [3]: 14 mm
- zone of inhibition at 10 µg/disc [4]: 8 mm
- zone of inhibition at 10 µg/disc [5]: 7 mm
- zone of inhibition at 10 µg/disc [6]: 11 mm
- zone of inhibition at 10 µg/disc [7]: 12 mm

Compound: CCCCc1nc(Cl)c(-c2cc(-c3cccc4ccccc34)nc3c2C(=O)c2ccccc2-3)n1Cc1ccccc1
- zone of inhibition at 10 µg/disc [1]: 10 mm
- zone of inhibition at 10 µg/disc [2]: 5 mm
- zone of inhibition at 10 µg/disc [3]: 12 mm
- zone of inhibition at 10 µg/disc [4]: 9 mm
- zone of inhibition at 10 µg/disc [5]: 6 mm
- zone of inhibition at 10 µg/disc [6]: 12 mm
- zone of inhibition at 10 µg/disc [7]: 12 mm

Compound: CCCCc1nc(Cl)c(-c2cc(-c3ccccc3)nc3c2C(=O)c2ccccc2-3)n1Cc1ccccc1
- zone of inhibition at 10 µg/disc [1]: 8 mm
- zone of inhibition at 10 µg/disc [2]: 8 mm
- zone of inhibition at 10 µg/disc [3]: 10 mm
- zone of inhibition at 10 µg/disc [4]: 9 mm
- zone of inhibition at 10 µg/disc [5]: 10 mm
- zone of inhibition at 10 µg/disc [6]: 11 mm
- zone of inhibition at 10 µg/disc [7]: 12 mm

Compound: CCCCc1nc(Cl)c(-c2cc(-c3cccc(Br)n3)nc3c2C(=O)c2ccccc2-3)n1Cc1ccccc1
- zone of inhibition at 10 µg/disc [1]: 8 mm
- zone of inhibition at 10 µg/disc [2]: 9 mm
- zone of inhibition at 10 µg/disc [3]: 11 mm
- zone of inhibition at 10 µg/disc [4]: 9 mm
- zone of inhibition at 10 µg/disc [5]: 12 mm
- zone of inhibition at 10 µg/disc [6]: 9 mm
- zone of inhibition at 10 µg/disc [7]: 12 mm

Compound: CCCCc1nc(Cl)c(-c2cc(-c3ccc(Br)s3)nc3c2C(=O)c2ccccc2-3)n1Cc1ccccc1
- zone of inhibition at 10 µg/disc [1]: 9 mm
- zone of inhibition at 10 µg/disc [2]: 7 mm
- zone of inhibition at 10 µg/disc [3]: 9 mm
- zone of inhibition at 10 µg/disc [4]: 8 mm
- zone of inhibition at 10 µg/disc [5]: 13 mm
- zone of inhibition at 10 µg/disc [6]: 12 mm
- zone of inhibition at 10 µg/disc [7]: 12 mm

Compound: CCCCc1nc(Cl)c(-c2cc(-c3ccc4oc5ccccc5c4c3)nc3c2C(=O)c2ccccc2-3)n1Cc1ccccc1
- zone of inhibition at 10 µg/disc [1]: 9 mm
- zone of inhibition at 10 µg/disc [2]: 7 mm
- zone of inhibition at 10 µg/disc [3]: 10 mm
- zone of inhibition at 10 µg/disc [4]: 9 mm
- zone of inhibition at 10 µg/disc [5]: 13 mm
- zone of inhibition at 10 µg/disc [6]: 13 mm
- zone of inhibition at 10 µg/disc [7]: 11 mm

Compound: CCCCc1nc(Cl)c(-c2cc(-c3ccc([N+](=O)[O-])cc3)nc3c2C(=O)c2ccccc2-3)n1Cc1ccccc1
- zone of inhibition at 10 µg/disc [1]: 10 mm
- zone of inhibition at 10 µg/disc [2]: 6 mm
- zone of inhibition at 10 µg/disc [3]: 11 mm
- zone of inhibition at 10 µg/disc [4]: 8 mm
- zone of inhibition at 10 µg/disc [5]: 10 mm
- zone of inhibition at 10 µg/disc [6]: 10 mm
- zone of inhibition at 10 µg/disc [7]: 10 mm

Compound: CCCCc1nc(Cl)c(-c2cc(-c3ccc(C)cc3)nc3c2C(=O)c2ccccc2-3)n1Cc1ccccc1
- zone of inhibition at 10 µg/disc [1]: 8 mm
- zone of inhibition at 10 µg/disc [2]: 7 mm
- zone of inhibition at 10 µg/disc [3]: 10 mm
- zone of inhibition at 10 µg/disc [4]: 9 mm
- zone of inhibition at 10 µg/disc [5]: 8 mm
- zone of inhibition at 10 µg/disc [6]: 11 mm
- zone of inhibition at 10 µg/disc [7]: 10 mm

Compound: CCCCc1nc(Cl)c(-c2cc(-c3ccc(OC)cc3)nc3c2C(=O)c2ccccc2-3)n1Cc1ccccc1
- zone of inhibition at 10 µg/disc [1]: 9 mm
- zone of inhibition at 10 µg/disc [2]: 6 mm
- zone of inhibition at 10 µg/disc [3]: 12 mm
- zone of inhibition at 10 µg/disc [4]: 8 mm
- zone of inhibition at 10 µg/disc [5]: 9 mm
- zone of inhibition at 10 µg/disc [6]: 11 mm
- zone of inhibition at 10 µg/disc [7]: 10 mm

Compound: CCCCc1nc(Cl)c(-c2cc(-c3ccc(Br)cc3)nc3c2C(=O)c2ccccc2-3)n1Cc1ccccc1
- zone of inhibition at 10 µg/disc [1]: 9 mm
- zone of inhibition at 10 µg/disc [2]: 7 mm
- zone of inhibition at 10 µg/disc [3]: 10 mm
- zone of inhibition at 10 µg/disc [4]: 9 mm
- zone of inhibition at 10 µg/disc [5]: 6 mm
- zone of inhibition at 10 µg/disc [6]: 12 mm
- zone of inhibition at 10 µg/disc [7]: 12 mm

Compound: GENTAMICIN
- inhibition zone (IZ) [1]: 14 mm
- inhibition zone (IZ) [6]: 19 mm

Compound: CCCCc1nc(Cl)c(-c2cc(-c3cc(OC)c(OC)c(OC)c3)nc3c2C(=O)c2ccccc2-3)n1Cc1ccccc1
- zone of inhibition at 10 µg/disc [1]: 9 mm
- zone of inhibition at 10 µg/disc [2]: 6 mm
- zone of inhibition at 10 µg/disc [3]: 10 mm
- zone of inhibition at 10 µg/disc [4]: 9 mm
- zone of inhibition at 10 µg/disc [5]: 7 mm
- zone of inhibition at 10 µg/disc [6]: 11 mm
- zone of inhibition at 10 µg/disc [7]: 12 mm

Reference: ChEMBL document CHEMBL2203022, “Design, synthesis and antimicrobial evaluation of novel 1-benzyl 2-butyl-4-chloroimidazole embodied 4-azafluorenones via molecular hybridization approach” (2012)
